Converted amounts (≈) assume the structure as drawn.
Assays:
[1] = system: Serratia marcescens; assay: Antimicrobial activity against Serratia marcescens 2297260 B-U isolated from patient with pyelonephritis by Etest; format: functional
[2] = system: Staphylococcus aureus; assay: Antimicrobial activity against Staphylococcus aureus 1889640 A-Z isolated from patient with pyelonephritis by Etest; format: functional
[3] = system: Enterococcus faecalis; assay: Antimicrobial activity against Enterococcus faecalis 2215767-10 B-S isolated from patient with pyelonephritis by Etest; format: functional
[4] = system: Escherichia coli; assay: Antimicrobial activity against Escherichia coli 1889647 B-H isolated from patient with pyelonephritis assessed as >3-log reduction in urinary bacterial titer after 16 hrs; format: functional, Urine
Outline: (§1)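 Urine was collected on day 3 of i.v. therapy (steady state) over 4-h intervals from infusion start (0–4 to 20–24 h), stored at –80°C and sterile filtered. It was serially diluted twofold (1:0 up to 1:131,072) in the patient's own pre-dose drug-free urine. Microdilution used a final inoculum of 1.0 x 10^6 to 9.5 x 10^6 CFU/ml, incubated 18 h at 37°C in air. 10 µl was subcultured onto 5% blood Columbia agar for 24 h at 37°C. The bactericidal endpoint was >99.9% (>3-log) kill, reported as a reciprocal titer.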

[5] = system: Escherichia coli; assay: Antimicrobial activity against Escherichia coli 1889647 B-H isolated from patient with pyelonephritis assessed as >3-log reduction in urinary bacterial titer after 12 hrs; format: functional, Urine; outline: as §1
[6] = system: Staphylococcus epidermidis; assay: Antimicrobial activity against Staphylococcus epidermidis 2297262-9 B-V isolated from patient with pyelonephritis assessed as >3-log reduction in urinary bacterial titer after 16 hrs; format: functional, Urine
[7] = system: Escherichia coli; assay: Antimicrobial activity against Escherichia coli 1780064 A-X isolated from patient with pyelonephritis assessed as >3-log reduction in urinary bacterial titer after 12 hrs; format: functional, Urine
Outline: (§2)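 Urine was collected before dosing and on day 3 of i.v. therapy (steady state), in 4-h intervals from infusion start (0–4 to 20–24 h), stored at −80°C and sterile filtered. It was serially diluted twofold (1:0 to 1:131,072) in the patient's drug-free pre-dose urine. Microdilution used an inoculum of 1.0 x 10^6–9.5 x 10^6 CFU/ml, incubated 18 h at 37°C, then subcultured 24 h on blood agar. The endpoint was >99.9% kill, reported as reciprocal titer.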

[8] = system: Staphylococcus epidermidis; assay: Antimicrobial activity against Staphylococcus epidermidis 1949822 B-J isolated from patient with pyelonephritis assessed as >3-log reduction in urinary bacterial titer after 4 hrs; format: functional, Urine
[9] = system: Staphylococcus aureus; assay: Antimicrobial activity against Staphylococcus aureus 2215767-9 B-S isolated from patient with pyelonephritis assessed as >3-log reduction in urinary bacterial titer after 16 hrs; format: functional, Urine
[10] = system: Enterococcus faecalis; assay: Antimicrobial activity against Enterococcus faecalis 2215767-10 B-S isolated from patient with pyelonephritis assessed as >3-log reduction in urinary bacterial titer after 12 hrs; format: functional, Urine; outline: as §2
[11] = system: Staphylococcus epidermidis; assay: Antimicrobial activity against Staphylococcus epidermidis 1949822 B-J isolated from patient with pyelonephritis assessed as >3-log reduction in urinary bacterial titer after 12 hrs; format: functional, Urine
[12] = system: Escherichia coli; assay: Antimicrobial activity against Escherichia coli 1655646 A-Y isolated from patient with pyelonephritis assessed as >3-log reduction in urinary bacterial titer after 24 hrs; format: functional, Urine; outline: as §2
[13] = system: Staphylococcus aureus; assay: Antimicrobial activity against Staphylococcus aureus 2215767-9 B-S isolated from patient with pyelonephritis assessed as >3-log reduction in urinary bacterial titer after 8 hrs; format: functional, Urine
[14] = system: Pseudomonas aeruginosa; assay: Antimicrobial activity against Pseudomonas aeruginosa 1821383 B-E isolated from patient with pyelonephritis assessed as >3-log reduction in urinary bacterial titer after 20 hrs; format: functional, Urine
[15] = system: Escherichia coli; assay: Antimicrobial activity against Escherichia coli 1821386 B-D isolated from patient with pyelonephritis by Etest; format: functional
[16] = system: Pseudomonas aeruginosa; assay: Antimicrobial activity against Pseudomonas aeruginosa 2062713 B-Q isolated from patient with pyelonephritis assessed as >3-log reduction in urinary bacterial titer after 20 hrs; format: functional, Urine
[17] = system: Escherichia coli; assay: Antimicrobial activity against Escherichia coli 2062716 B-R isolated from patient with pyelonephritis assessed as >3-log reduction in urinary bacterial titer after 12 hrs; format: functional, Urine
Outline: (§3)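 Patient urine was collected on day 3 of i.v. therapy (steady state) over 4-h intervals after infusion start, stored at –80°C, and sterile filtered. It was twofold serially diluted (1:0 to 1:131,072) in the patient's own pre-dose drug-free urine, inoculated to 1.0 x 10^6–9.5 x 10^6 CFU/ml, and incubated for 18 h at 37°C. Subcultures were grown on blood agar for 24 h. The UBT is the reciprocal of the highest dilution giving >99.9% kill.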

[18] = system: Escherichia coli; assay: Antimicrobial activity against Escherichia coli 1780064 A-X isolated from patient with pyelonephritis assessed as >3-log reduction in urinary bacterial titer after 16 hrs; format: functional, Urine; outline: as §2
[19] = system: Serratia marcescens; assay: Antimicrobial activity against Serratia marcescens 2297260 B-U isolated from patient with pyelonephritis assessed as >3-log reduction in urinary bacterial titer after 4 hrs; format: functional, Urine
[20] = system: Enterococcus faecalis; assay: Antimicrobial activity against Enterococcus faecalis 2215767-10 B-S isolated from patient with pyelonephritis assessed as >3-log reduction in urinary bacterial titer after 24 hrs; format: functional, Urine; outline: as §2
[21] = system: Escherichia coli; assay: Antimicrobial activity against Escherichia coli 1889647 B-H isolated from patient with pyelonephritis assessed as >3-log reduction in urinary bacterial titer after 20 hrs; format: functional, Urine; outline: as §1
[22] = system: Escherichia coli; assay: Antimicrobial activity against Escherichia coli 1780064 A-X isolated from patient with pyelonephritis assessed as >3-log reduction in urinary bacterial titer after 4 hrs; format: functional, Urine; outline: as §1
[23] = system: Escherichia coli; assay: Antimicrobial activity against Escherichia coli 2062716 B-R isolated from patient with pyelonephritis by Etest; format: functional
[24] = system: Enterococcus faecalis; assay: Antimicrobial activity against Enterococcus faecalis 2297262-10 B-V isolated from patient with pyelonephritis assessed as >3-log reduction in urinary bacterial titer after 16 hrs; format: functional, Urine; outline: as §2
[25] = system: Escherichia coli; assay: Antimicrobial activity against Escherichia coli 1949825 B-K isolated from patient with pyelonephritis assessed as >3-log reduction in urinary bacterial titer after 24 hrs; format: functional, Urine; outline: as §3
[26] = system: Staphylococcus haemolyticus; assay: Antimicrobial activity against Staphylococcus haemolyticus 1949819 B-M isolated from patient with pyelonephritis assessed as >3-log reduction in urinary bacterial titer after 20 hrs; format: functional, Urine
[27] = system: Escherichia coli; assay: Antimicrobial activity against Escherichia coli 1821385 B-C isolated from patient with pyelonephritis assessed as >3-log reduction in urinary bacterial titer after 16 hrs; format: functional, Urine; outline: as §1
[28] = system: Escherichia coli; assay: Antimicrobial activity against Escherichia coli 1780063 B-A isolated from patient with pyelonephritis assessed as >3-log reduction in urinary bacterial titer after 8 hrs; format: functional, Urine; outline: as §2
[29] = system: Escherichia coli; assay: Antimicrobial activity against Escherichia coli 1889645 B-I isolated from patient with pyelonephritis assessed as >3-log reduction in urinary bacterial titer after 8 hrs; format: functional, Urine; outline: as §1
[30] = system: Enterococcus faecalis; assay: Antimicrobial activity against Enterococcus faecalis 2215770 B-T isolated from patient with pyelonephritis assessed as >3-log reduction in urinary bacterial titer after 12 hrs; format: functional, Urine; outline: as §2
[31] = system: Escherichia coli; assay: Antimicrobial activity against Escherichia coli 1780063 B-A isolated from patient with pyelonephritis assessed as >3-log reduction in urinary bacterial titer after 16 hrs; format: functional, Urine; outline: as §2
[32] = system: Enterococcus faecalis; assay: Antimicrobial activity against Enterococcus faecalis 2215770 B-T isolated from patient with pyelonephritis by Etest; format: functional
[33] = system: Escherichia coli; assay: Antimicrobial activity against Escherichia coli 1949826 B-L isolated from patient with pyelonephritis assessed as >3-log reduction in urinary bacterial titer after 16 hrs; format: functional, Urine; outline: as §3
[34] = system: Escherichia coli; assay: Antimicrobial activity against Escherichia coli 1949826 B-L isolated from patient with pyelonephritis assessed as >3-log reduction in urinary bacterial titer after 20 hrs; format: functional, Urine; outline: as §3

Compound: C[C@H]1COc2c(N3CCN(C)CC3)c(F)cc3c(=O)c(C(=O)O)cn1c23.C[C@H]1COc2c(N3CCN(C)CC3)c(F)cc3c(=O)c(C(=O)O)cn1c23.O [LEVOFLOXACIN]
- MIC [1]: 0.19 mg/L
- MIC [2]: 0.06 mg/L
- MIC [3]: > 32 mg/L
- urinary bactericidal titer [4]: 1024 reciprocal titer
- urinary bactericidal titer [5]: 512 reciprocal titer
- urinary bactericidal titer [6]: 2 reciprocal titer
- urinary bactericidal titer [7]: 256 reciprocal titer
- urinary bactericidal titer [8]: 4 reciprocal titer
- urinary bactericidal titer [9]: 0 reciprocal titer
- urinary bactericidal titer [10]: 1 reciprocal titer
- urinary bactericidal titer [11]: 2 reciprocal titer
- urinary bactericidal titer [12]: 256 reciprocal titer
- urinary bactericidal titer [13]: 0 reciprocal titer
- urinary bactericidal titer [14]: 128 reciprocal titer
- MIC [15]: < 0.03 mg/L
- urinary bactericidal titer [16]: 4 reciprocal titer
- urinary bactericidal titer [17]: 512 reciprocal titer
- urinary bactericidal titer [18]: 128 reciprocal titer
- urinary bactericidal titer [19]: 512 reciprocal titer
- Time [20]: 0 h
- urinary bactericidal titer [21]: 512 reciprocal titer
- urinary bactericidal titer [22]: 1024 reciprocal titer
- MIC [23]: 0.032 mg/L
- urinary bactericidal titer [24]: 0 reciprocal titer

Compound: C[C@@H](O)[C@H]1C(=O)N2C(C(=O)O)=C(S[C@@H]3CN[C@H](CNS(N)(=O)=O)C3)[C@H](C)[C@H]12 [DORIPENEM]
- urinary bactericidal titer [25]: 256 reciprocal titer
- urinary bactericidal titer [26]: 2048 reciprocal titer
- urinary bactericidal titer [27]: 8192 reciprocal titer
- urinary bactericidal titer [28]: 1024 reciprocal titer
- urinary bactericidal titer [29]: 32800 reciprocal titer
- urinary bactericidal titer [30]: 1024 reciprocal titer
- urinary bactericidal titer [31]: 1024 reciprocal titer
- MIC [32]: 0.25 mg/L (≈ 0.595 µM)
- urinary bactericidal titer [33]: 32800
- urinary bactericidal titer [34]: 65500 reciprocal titer
